The species entered for test [1] is Homo sapiens. Kind of test: Inhibition of 10 uM ADP induced platelet aggregation in human platelet rich citreated plasma (PRP). The test is classed as functional. Put shortly: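 Aggregation is read as the increase in light transmission in an aggregometer, with platelets used within 3 h of collection. IC50 comes from regression of dose-response curves for inhibition of maximal aggregation, adjusted against a standard run in each experiment.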

The target in test [2] is Integrin alpha-IIb/beta-3 (Homo sapiens, UniProt P05106+P08514). Kind of test: Binding affinity against integrin alpha 2b-beta 3 in enzyme linked immunosorbent assay (ELISA). The test is classed as protein-complex assay. The procedure, abridged:
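Purified human platelet αIIbβ3 (from outdated platelets, octyl glucoside extract) in TBS with 20 mM octyl glucoside, 2 mM MgCl2 and 2 mM CaCl2 binds to plate-coated human fibrinogen (10 µg/mL in TBS) with 10-fold serial peptide dilutions for 3 h at room temperature. Bound receptor is detected with rabbit anti-αIIbβ3, then HRP anti-rabbit IgG, with o-phenylenediamine/H2O2 at pH 5.0. IC50 is reported.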

Test [3] has as its target Integrin alpha-5/beta-1 (Homo sapiens, UniProt P05556+P08648). The test is described as follows: Binding affinity against integrin alpha5-beta1 in enzyme linked immunosorbent assay (ELISA). The test is classed as protein-complex assay.
In test [4] the target is Integrin alpha-V/beta-5 (Homo sapiens, UniProt P06756+P18084). The test is described as follows: Binding affinity against integrin alpha V-beta5 in enzyme linked immunosorbent assay (ELISA). In kind it is protein-complex assay. Put shortly:
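It is added to wells coated with human vitronectin in 0.1 M carbonate, pH 9.6, with 10-fold serial peptide dilutions for 3 h at room temperature. Detection uses rabbit anti-VnR, HRP anti-rabbit IgG and o-phenylenediamine/H2O2.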
For orientation: An ELISA detects its analyte on a solid surface through an enzyme-linked reagent.

*1 amine or outer side, *2 acyl side, *3 side chain or, on linkers, in order; H or OH if unused. Where a SMILES comes first, the peptide text is derived from it. Bridges are numbered along the chain shown (N, C = ends). X1 = O=C(CC1(S[*:2])CCCCC1)[*:1]

For orientation: IC50 means the concentration that gives 50% inhibition.

Chain of Integrin alpha-5/beta-1 (P05556 21-798 limits assumed): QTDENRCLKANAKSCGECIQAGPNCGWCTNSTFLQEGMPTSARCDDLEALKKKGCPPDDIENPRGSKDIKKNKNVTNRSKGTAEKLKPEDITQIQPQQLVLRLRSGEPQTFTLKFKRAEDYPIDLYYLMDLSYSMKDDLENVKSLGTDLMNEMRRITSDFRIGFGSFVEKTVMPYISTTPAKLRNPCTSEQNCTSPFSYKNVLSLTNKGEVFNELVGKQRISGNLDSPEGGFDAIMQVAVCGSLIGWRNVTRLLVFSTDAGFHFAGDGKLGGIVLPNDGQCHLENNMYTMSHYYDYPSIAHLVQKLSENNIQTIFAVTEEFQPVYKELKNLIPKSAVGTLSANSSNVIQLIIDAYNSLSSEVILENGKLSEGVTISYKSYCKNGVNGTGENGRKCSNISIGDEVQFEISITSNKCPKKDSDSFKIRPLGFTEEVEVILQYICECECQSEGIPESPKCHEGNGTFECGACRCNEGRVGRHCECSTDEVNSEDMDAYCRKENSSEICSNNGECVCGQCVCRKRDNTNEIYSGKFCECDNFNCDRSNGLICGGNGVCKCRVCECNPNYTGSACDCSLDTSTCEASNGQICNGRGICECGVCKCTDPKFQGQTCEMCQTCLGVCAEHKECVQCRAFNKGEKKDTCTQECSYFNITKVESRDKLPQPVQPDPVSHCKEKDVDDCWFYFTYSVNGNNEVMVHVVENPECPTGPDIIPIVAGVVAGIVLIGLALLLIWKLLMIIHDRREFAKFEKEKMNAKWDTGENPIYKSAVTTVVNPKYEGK
Chain of Integrin alpha-5/beta-1 (P08648 42-894 limits assumed): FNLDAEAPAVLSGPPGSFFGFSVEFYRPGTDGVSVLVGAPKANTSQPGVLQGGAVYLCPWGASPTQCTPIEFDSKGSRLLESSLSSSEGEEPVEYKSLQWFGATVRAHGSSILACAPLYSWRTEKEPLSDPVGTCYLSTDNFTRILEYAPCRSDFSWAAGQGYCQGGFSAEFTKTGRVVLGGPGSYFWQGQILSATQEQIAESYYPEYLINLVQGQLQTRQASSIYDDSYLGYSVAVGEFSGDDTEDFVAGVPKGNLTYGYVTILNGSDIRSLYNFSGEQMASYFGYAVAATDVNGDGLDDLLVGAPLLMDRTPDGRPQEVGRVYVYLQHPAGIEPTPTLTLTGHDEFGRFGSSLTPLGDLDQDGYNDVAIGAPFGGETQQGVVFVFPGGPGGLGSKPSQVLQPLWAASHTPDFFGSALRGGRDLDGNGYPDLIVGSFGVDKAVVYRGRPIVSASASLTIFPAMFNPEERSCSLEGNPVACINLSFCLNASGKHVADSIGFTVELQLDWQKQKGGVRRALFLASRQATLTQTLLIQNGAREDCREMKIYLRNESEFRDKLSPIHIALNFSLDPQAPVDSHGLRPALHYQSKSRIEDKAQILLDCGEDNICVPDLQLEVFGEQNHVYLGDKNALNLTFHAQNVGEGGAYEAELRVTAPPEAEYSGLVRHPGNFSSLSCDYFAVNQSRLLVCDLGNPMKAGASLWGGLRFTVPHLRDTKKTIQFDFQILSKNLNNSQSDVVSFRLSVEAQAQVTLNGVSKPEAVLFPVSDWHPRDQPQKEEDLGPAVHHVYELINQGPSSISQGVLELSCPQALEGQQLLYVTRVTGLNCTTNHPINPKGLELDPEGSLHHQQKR
Chain of Integrin alpha-5/beta-1 (P08648 895-1049 limits assumed): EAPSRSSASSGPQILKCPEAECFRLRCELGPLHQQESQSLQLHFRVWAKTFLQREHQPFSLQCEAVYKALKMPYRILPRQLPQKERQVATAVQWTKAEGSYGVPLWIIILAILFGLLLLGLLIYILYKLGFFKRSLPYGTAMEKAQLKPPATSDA
Chain of Integrin alpha-V/beta-5 (P06756 31-889 limits assumed): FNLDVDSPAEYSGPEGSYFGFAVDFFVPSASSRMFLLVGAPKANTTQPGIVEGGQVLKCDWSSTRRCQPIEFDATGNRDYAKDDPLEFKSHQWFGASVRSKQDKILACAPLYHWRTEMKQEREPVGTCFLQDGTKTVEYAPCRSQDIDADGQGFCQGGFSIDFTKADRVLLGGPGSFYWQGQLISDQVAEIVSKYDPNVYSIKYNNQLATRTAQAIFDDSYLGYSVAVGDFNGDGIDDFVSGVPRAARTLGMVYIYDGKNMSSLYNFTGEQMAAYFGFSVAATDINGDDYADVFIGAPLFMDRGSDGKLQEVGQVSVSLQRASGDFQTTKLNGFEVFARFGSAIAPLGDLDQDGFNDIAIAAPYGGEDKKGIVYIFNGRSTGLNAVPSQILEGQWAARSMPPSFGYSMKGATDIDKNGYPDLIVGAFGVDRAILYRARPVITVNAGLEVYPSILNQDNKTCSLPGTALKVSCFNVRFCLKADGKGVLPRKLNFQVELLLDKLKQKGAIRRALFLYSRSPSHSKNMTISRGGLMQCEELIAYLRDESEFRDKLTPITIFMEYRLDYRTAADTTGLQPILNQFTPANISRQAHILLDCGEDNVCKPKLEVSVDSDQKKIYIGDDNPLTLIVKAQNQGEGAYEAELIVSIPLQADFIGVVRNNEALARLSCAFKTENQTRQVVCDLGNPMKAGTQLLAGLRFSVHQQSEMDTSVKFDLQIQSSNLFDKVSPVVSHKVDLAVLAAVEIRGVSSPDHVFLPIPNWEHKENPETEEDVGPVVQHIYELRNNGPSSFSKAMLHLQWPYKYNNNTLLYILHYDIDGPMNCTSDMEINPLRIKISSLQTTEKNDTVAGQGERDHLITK
Chain of Integrin alpha-V/beta-5 (P06756 891-1048 limits assumed): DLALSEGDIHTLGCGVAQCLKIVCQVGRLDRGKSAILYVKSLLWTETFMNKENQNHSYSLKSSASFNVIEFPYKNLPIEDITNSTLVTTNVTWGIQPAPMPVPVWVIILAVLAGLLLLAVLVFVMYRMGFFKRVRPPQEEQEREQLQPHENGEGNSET
Chain of Integrin alpha-V/beta-5 (P18084 24-799 limits assumed): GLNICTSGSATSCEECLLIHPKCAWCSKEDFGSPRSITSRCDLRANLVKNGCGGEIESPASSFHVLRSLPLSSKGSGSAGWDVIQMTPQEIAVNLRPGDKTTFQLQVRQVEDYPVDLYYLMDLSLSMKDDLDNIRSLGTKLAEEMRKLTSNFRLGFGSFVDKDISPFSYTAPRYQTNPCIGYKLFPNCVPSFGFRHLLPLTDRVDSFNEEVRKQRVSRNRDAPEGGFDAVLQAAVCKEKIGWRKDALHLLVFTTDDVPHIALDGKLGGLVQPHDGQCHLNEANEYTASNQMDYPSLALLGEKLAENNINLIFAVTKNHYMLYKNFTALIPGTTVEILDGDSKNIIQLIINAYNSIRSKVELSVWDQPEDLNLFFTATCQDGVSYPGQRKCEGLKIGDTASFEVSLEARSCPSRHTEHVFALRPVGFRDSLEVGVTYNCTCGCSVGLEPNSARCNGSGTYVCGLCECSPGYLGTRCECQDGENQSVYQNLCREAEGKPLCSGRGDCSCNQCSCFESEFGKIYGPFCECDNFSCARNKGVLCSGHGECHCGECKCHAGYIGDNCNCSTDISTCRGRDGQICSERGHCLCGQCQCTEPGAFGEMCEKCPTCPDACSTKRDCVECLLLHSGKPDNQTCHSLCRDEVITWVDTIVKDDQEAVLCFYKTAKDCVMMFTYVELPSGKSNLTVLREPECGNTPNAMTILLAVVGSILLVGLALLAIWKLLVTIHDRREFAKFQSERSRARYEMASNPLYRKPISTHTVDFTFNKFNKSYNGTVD

For the molecule `CCCCOc1ccc(C[C@@H]2NC(=O)[C@H](CC(=O)O)NC(=O)CNC(=O)[C@H](CCCNC(=N)N)NC(=O)[C@H](Cc3c[nH]cn3)NC(=O)CNC(=O)[C@@H](NC(=O)[C@@H](N)CCCNC(=N)N)C3(CCCCC3)SSC[C@@H](C(=O)N[C@@H](CCCNC(=N)N)C(=O)O)NC(=O)[C@H](CCCNC(=N)N)NC2=O)cc1`, the IC50 is 0.35 µM in test [1] and 0.03 µM in test [2].

`N=C(N)NCCC[C@H](NC(=O)[C@@H]1CSSC2(CCCCC2)[C@H](NC(=O)[C@@H](N)CCCNC(=N)N)C(=O)NCC(=O)N[C@@H](Cc2c[nH]cn2)C(=O)N[C@@H](CCCNC(=N)N)C(=O)NCC(=O)N[C@@H](CC(=O)O)C(=O)N[C@@H](Cc2ccc(Cl)cc2)C(=O)N[C@@H](CCCNC(=N)N)C(=O)N1)C(=O)O`: the figures for the IC50 in test [1], in test [3] and in test [4] were 0.73 µM, 0.87 µM and 15.3 µM, respectively.

Regarding `N=C(N)NCCC[C@H](NC(=O)[C@@H]1CSSC2(CCCCC2)[C@H](NC(=O)[C@@H](N)CCCNC(=N)N)C(=O)NCC(=O)N[C@@H](Cc2c[nH]cn2)C(=O)N[C@@H](CCCNC(=N)N)C(=O)NCC(=O)N[C@@H](CC(=O)O)C(=O)N[C@@H](Cc2ccc(I)cc2)C(=O)N[C@@H](CCCNC(=N)N)C(=O)N1)C(=O)O`, the IC50 in test [3] stood at 4.19 µM; in test [4] it was 4.03 µM; in test [2], 0.01 µM.

For `NC(N)=NCCC[C@H](NC(=O)[C@@H]1CSSC2(CCCCC2)[C@H](NC(=O)[C@@H](N)CCCN=C(N)N)C(=O)NCC(=O)N[C@@H](Cc2c[nH]cn2)C(=O)N[C@@H](CCCN=C(N)N)C(=O)NCC(=O)N[C@@H](CC(=O)O)C(=O)N[C@@H](Cc2ccccc2)C(=O)N[C@@H](CCCN=C(N)N)C(=O)N1)C(=O)O`, the half-inhibitory concentration (IC50) in test [1] is 0.62 µM; in test [2] it was 0.04 µM.

For the molecule `COc1ccc(C[C@@H]2NC(=O)[C@H](CC(=O)O)NC(=O)CNC(=O)[C@H](CCCNC(=N)N)NC(=O)[C@H](Cc3c[nH]cn3)NC(=O)CNC(=O)[C@@H](NC(=O)[C@@H](N)CCCNC(=N)N)C3(CCCCC3)SSC[C@@H](C(=O)N[C@@H](CCCNC(=N)N)C(=O)O)NC(=O)[C@H](CCCNC(=N)N)NC2=O)cc1`, the results for the concentration for half-maximal inhibition (IC50) in test [3], in test [4] and in test [2] were 0.98 µM, 1.05 µM and 0.02 µM, respectively.

For `COc1ccc(C[C@@H]2NC(=O)[C@H](CC(=O)O)NC(=O)CNC(=O)[C@H](CCCN=C(N)N)NC(=O)[C@H](Cc3c[nH]cn3)NC(=O)[C@H](CCCN=C(N)N)NC(=O)[C@@H](NC(=O)[C@@H](N)CCCN=C(N)N)C3(CCCCC3)SSC[C@@H](C(=O)N[C@@H](CCCN=C(N)N)C(=O)O)NC(=O)[C@H](CCCN=C(N)N)NC2=O)cc1`, the IC50 in test [1] was found to be 0.44 µM; in test [2] it was 0.07 µM.

Consider `CC(C)C[C@@H]1NC(=O)[C@H](CC(=O)O)NC(=O)CNC(=O)[C@H](CCCNC(=N)N)NC(=O)[C@H](Cc2c[nH]cn2)NC(=O)CNC(=O)[C@@H](NC(=O)[C@@H](N)CCCNC(=N)N)C2(CCCC2)SSC[C@@H](C(=O)N[C@@H](CCCNC(=N)N)C(=O)O)NC(=O)[C@H](CCCNC(=N)N)NC1=O`, for which the IC50 was 4.1 µM in test [1], 0.34 µM in test [4] and 0.03 µM in test [2].

On to `CC(=O)N[C@H]1CSSC[C@@H](C(N)=O)NC(=O)[C@H](CCCN=C(N)N)NC(=O)[C@H](Cc2ccc([N+](=O)[O-])cc2)NC(=O)[C@H](CC(=O)O)NC(=O)CNC(=O)[C@H](CCCN=C(N)N)NC(=O)[C@@H]2CCCN2C(=O)[C@H](CC(N)=O)NC1=O`, for which the concentration for half-maximal inhibition (IC50) in test [1] worked out at 0.84 µM; in test [4], 4.8 µM; in test [2] it was 0.017 µM.

Turning to `NC(N)=NCCC[C@H](NC(=O)[C@@H]1CSSC2(CCCCC2)[C@H](NC(=O)[C@@H](N)CCCN=C(N)N)C(=O)NCC(=O)N[C@@H](Cc2c[nH]cn2)C(=O)N[C@@H](CCCN=C(N)N)C(=O)NCC(=O)N[C@@H](CC(=O)O)C(=O)N[C@@H](Cc2ccc3ccccc3c2)C(=O)N[C@@H](CCCN=C(N)N)C(=O)N1)C(=O)O`, the IC50 worked out at 0.44 µM in test [1], 7.72 µM in test [3] and 0.07 µM in test [2].

For `NC(N)=NCCC[C@H](NC(=O)[C@@H]1CSSC2(CCCCC2)[C@H](NC(=O)[C@@H](N)CCCN=C(N)N)C(=O)NCC(=O)N[C@@H](Cc2c[nH]cn2)C(=O)N[C@@H](CCCN=C(N)N)C(=O)NCC(=O)N[C@@H](CC(=O)O)C(=O)N[C@@H](c2ccccc2)C(=O)N[C@@H](CCCN=C(N)N)C(=O)N1)C(=O)O`, the IC50 is 0.68 µM in test [1] and 0.02 µM in test [2].

Turning to `CC(C)C[C@@H]1NC(=O)[C@H](CC(=O)O)NC(=O)CNC(=O)[C@H](CCCNC(=N)N)NC(=O)[C@H](Cc2c[nH]cn2)NC(=O)CNC(=O)[C@@H](NC(=O)[C@@H](N)CCCNC(=N)N)C(C)(C)SSC[C@@H](C(=O)N[C@@H](CCCNC(=N)N)C(=O)O)NC(=O)[C@H](CCCNC(=N)N)NC1=O`, the IC50 was 9.6 µM in test [1], 4.93 µM in test [4] and 0.04 µM in test [2].

In the case of `CC(C)C[C@@H]1NC(=O)[C@H](CC(=O)O)NC(=O)CNC(=O)[C@H](CCCNC(=N)N)NC(=O)[C@H](Cc2c[nH]cn2)NC(=O)CNC(=O)[C@@H](NC(=O)[C@@H](N)CCCNC(=N)N)C2(CCCCC2)SSC[C@@H](C(=O)N[C@@H](CCCNC(=N)N)C(=O)O)NC(=O)[C@H](CCCNC(=N)N)NC1=O`, the IC50 in test [1] came out at 3 µM; in test [4], 1.58 µM; in test [2], 0.4 µM.

Regarding `CCCCOc1ccc(C[C@@H]2NC(=O)[C@H](CC(=O)O)NC(=O)CNC(=O)[C@H](CCCNC(=N)N)NC(=O)[C@@H]3CCCN3C(=O)[C@H]([C@@H](C)CC)NC(=O)[C@@H](NC(C)=O)CSSC[C@@H](C(N)=O)NC(=O)[C@H](CCCNC(=N)N)NC2=O)cc1`, the results for the IC50 in test [3], in test [4] and in test [2] were 6 µM, > 10 µM and 0.016 µM, respectively.

On to `CC(C)C[C@@H]1NC(=O)[C@H](CC(=O)O)NC(=O)CNC(=O)[C@H](CCCNC(=N)N)NC(=O)[C@H](Cc2c[nH]cn2)NC(=O)CNC(=O)[C@H](NC(=O)[C@@H](N)CCCNC(=N)N)C(C)(C)SSC[C@@H](C(=O)N[C@@H](CCCNC(=N)N)C(=O)O)NC(=O)[C@H](CCCNC(=N)N)NC1=O`, for which the figures for the concentration for half-maximal inhibition (IC50) in test [1], in test [4] and in test [2] were 4.1 µM, 10 µM and 0.15 µM, respectively.

Regarding `CC[C@H](C)[C@@H]1NC(=O)[C@H](NC(C)=O)C(C)(C)SSC[C@@H](C(N)=O)NC(=O)[C@H](CCCNC(=N)N)NC(=O)[C@H](Cc2ccc(OC)cc2)NC(=O)[C@H](CC(=O)O)NC(=O)CNC(=O)[C@H](CCCNC(=N)N)NC(=O)[C@@H]2CCCN2C1=O`, the IC50 in test [1] turned out to be 0.28 µM; in test [2], 0.002 µM.

Consider `CC(C)C[C@@H]1NC(=O)[C@H](CC(=O)O)NC(=O)CNC(=O)[C@H](CCCNC(=N)N)NC(=O)[C@H](Cc2c[nH]cn2)NC(=O)CNC(=O)CC2(CCCCC2)SSC[C@@H](C(=O)N[C@@H](C)C(=O)O)NC(=O)[C@H](CCCNC(=N)N)NC1=O` (GHRGDLRCA-OH; linker N-8 via X1), for which the IC50 in test [1] amounted to 5.9 µM; in test [4], 10 µM; in test [2], 0.02 µM.

`CC(C)C[C@@H]1NC(=O)[C@H](CC(=O)O)NC(=O)CNC(=O)[C@H](CCCNC(=N)N)NC(=O)[C@H](Cc2c[nH]cn2)NC(=O)CNC(=O)[C@H](NC(=O)CN)C(C)(C)SSC[C@@H](C(=O)N[C@@H](C)C(=O)O)NC(=O)[C@H](CCCNC(=N)N)NC1=O` (stereo in doubt; 2) returned a 50% inhibitory concentration (IC50) in test [2] of 0.15 µM.
